Source: ChEMBL document CHEMBL4387761, “Design, synthesis and biological evaluation of novel 2,3-indolinedione derivatives against mantle cell lymphoma” (Bioorg Med Chem, 2019)

Assays:
Rec1 [1] = assay: Induction of apoptosis in human Rec1 cells assessed as early apoptotic cells at 5 uM after 24 hrs by Annexin V-FITC/propidium iodide staining based flow cytometric analysis (reference value: 7.66%); type: functional
Rec1 [2] = assay: Cell cycle arrest in human Rec1 cells assessed as accumulation at S phase at 1 uM after 24 hrs by flow cytometric analysis (reference value: 46.42%); type: functional
How it was run: (§1)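 Rec-1 cells seeded at 200,000 cells/well and treated at 0.5 or 1 μM for 24 h. Cells harvested, washed twice in cold PBS and fixed overnight in cold 70% ethanol at 4 °C. Stained with PI and analysed by flow cytometry for phase distribution.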

Rec1 [3] = assay: Induction of apoptosis in human Rec1 cells after 24 hrs by Annexin V-FITC/propidium iodide staining based flow cytometric analysis; type: functional, cell-based
Rec1 [4] = assay: Cell cycle arrest in human Rec1 cells assessed as accumulation at G2 phase at 0.5 uM after 24 hrs by flow cytometric analysis (reference value: 14.95%); type: functional; how it was run: as §1
Rec1 [5] = assay: Cell cycle arrest in human Rec1 cells assessed as accumulation at G1 phase at 0.5 uM after 24 hrs by flow cytometric analysis (reference value: 37.28%); type: functional; how it was run: as §1
Rec1 [6] = assay: Cell cycle arrest in human Rec1 cells assessed as accumulation at G2/G1 phase at 1 uM after 24 hrs by flow cytometric analysis (reference value: 1.96%); type: functional; how it was run: as §1
Z-138 [7] = assay: Induction of apoptosis in human Z138 cells assessed as early apoptotic cells at 0.5 uM after 24 hrs by Annexin V-FITC/propidium iodide staining based flow cytometric analysis (reference value: 7.6%); type: functional
Rec1 [8] = assay: Cell cycle arrest in human Rec1 cells assessed as accumulation at super-G2 phase at 0.5 uM after 24 hrs by flow cytometric analysis (reference value: 0.72%); type: functional; how it was run: as §1
Z-138 [9] = assay: Induction of apoptosis in human Z138 cells assessed as early apoptotic cells at 2.5 uM after 24 hrs by Annexin V-FITC/propidium iodide staining based flow cytometric analysis (reference value: 7.6%); type: functional
Z-138 [10] = assay: Induction of apoptosis in human Z138 cells assessed as viable cells at 1 uM after 24 hrs by Annexin V-FITC/propidium iodide staining based flow cytometric analysis (reference value: 87%); type: functional; conditions: Z-138, 24 h, read-out: Activity
Rec1 [11] = assay: Induction of apoptosis in human Rec1 cells assessed as late apoptotic cells at 0.5 uM after 24 hrs by Annexin V-FITC/propidium iodide staining based flow cytometric analysis (reference value: 6.32%); type: functional
Rec1 [12] = assay: Induction of apoptosis in human Rec1 cells assessed as necrotic cells at 0.5 uM after 24 hrs by Annexin V-FITC/propidium iodide staining based flow cytometric analysis (reference value: 0.62%); type: functional
Rec1 [13] = assay: Cell cycle arrest in human Rec1 cells assessed as accumulation at S phase at 0.5 uM after 24 hrs by flow cytometric analysis (reference value: 46.42%); type: functional; how it was run: as §1
Rec1 [14] = assay: Induction of apoptosis in human Rec1 cells assessed as viable cells at 0.5 uM after 24 hrs by Annexin V-FITC/propidium iodide staining based flow cytometric analysis (reference value: 85.54%); type: functional; conditions: Rec1, 24 h, read-out: Activity
Z-138 [15] = assay: Induction of apoptosis in human Z138 cells assessed as late apoptotic cells at 5 uM after 24 hrs by Annexin V-FITC/propidium iodide staining based flow cytometric analysis (reference value: 4.62%); type: functional
Rec1 [16] = assay: Induction of apoptosis in human Rec1 cells assessed as necrotic cells at 1 uM after 24 hrs by Annexin V-FITC/propidium iodide staining based flow cytometric analysis (reference value: 0.62%); type: functional
Rec1 [17] = assay: Induction of apoptosis in human Rec1 cells assessed as late apoptotic cells at 2.5 uM after 24 hrs by Annexin V-FITC/propidium iodide staining based flow cytometric analysis (reference value: 6.32%); type: functional
Z-138 [18] = assay: Induction of apoptosis in human Z138 cells assessed as necrotic cells at 2.5 uM after 24 hrs by Annexin V-FITC/propidium iodide staining based flow cytometric analysis (reference value: 0.61%); type: functional
Rec1 [19] = assay: Induction of apoptosis in human Rec1 cells assessed as viable cells at 1 uM after 24 hrs by Annexin V-FITC/propidium iodide staining based flow cytometric analysis (reference value: 85.54%); type: functional; conditions: Rec1, 24 h, read-out: Activity
Rec1 [20] = assay: Induction of apoptosis in human Rec1 cells assessed as necrotic cells at 2.5 uM after 24 hrs by Annexin V-FITC/propidium iodide staining based flow cytometric analysis (reference value: 0.62%); type: functional

O=C(CCl)Nc1ccc2c(c1)C(=O)C(=O)N2Cc1ccc(Cl)c(Cl)c1
Activity (Rec1 [1]): 13.9% | Activity (Rec1 [2]): 71.68% | Activity (Rec1 [3]): Dose-dependent effect | Activity (Rec1 [4]): 23.82% | Activity (Rec1 [5]): 39.17% | Activity (Rec1 [6]): 2.33% | Activity (Z-138 [7]): 8.92% | Activity (Rec1 [8]): 0.44% | Activity (Z-138 [9]): 18.3% | viability at 1 µM (Z-138 [10]): 46.8% | Activity (Rec1 [11]): 40.5% | Activity (Rec1 [12]): 4.19% | Activity (Rec1 [13]): 36.58% | viability at 0.5 µM (Rec1 [14]): 45% | Activity (Z-138 [15]): 59.1% | Activity (Rec1 [16]): 29.6% | Activity (Rec1 [17]): 62.4% | Activity (Z-138 [18]): 2.37% | viability at 1 µM (Rec1 [19]): 19.1% | Activity (Rec1 [20]): 20.4%
